Source: PubChem BioAssay (several laboratories)
BaF3 tox = parental Ba/F3 cell viability inhibition, counter-screen for JAK2V617F inhibitor project, murine pro-B, CellTiter-Glo luminescence; 1.1% of 220,000 active; CellTiter-Glo ATP luminescence; inhibition, % at 5.6 µM;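 active = inhibition above a per-campaign cutoff, the mean inhibition of all tested compounds plus 3 SD, cut at about 27% in these data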;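 also: 0% = DMSO wells and 100% = JAK Inhibitor I control wells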
MT stabilizer = microtubule stabilizers in HeLa cells, primary screen, imaging, high-content imaging | HeLa tubulin immunostaining HCS, 24 h; share of cells brighter than vehicle mean+2SD | 0.83% of 200,000 active | % tubulin-high responders, % at 10 µM;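 active = plate Z-score above 3 for both tubulin-high and condensed-nucleus cell shares, with cell loss under 80%, at 10 µM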;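 also: anti alpha tubulin signal scored within the nucleus-defined area of each cell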
APP transl inh = inhibitors of APP translation via 5'UTR reporter, primary screen, APP 5'UTR luciferase, SH-SY5Y cells. SH-SY5Y APP 5'UTR-luciferase reporter, luminescence. inhibition, % at 2 µM. 0.82% of 190,000 active. AID 1285, 2008;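 active = inhibition above a set limit, derived from the sample mean plus 3 SD, cut at about 45% in these data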
IEC-6 cytotox = cytotoxicity in IEC-6 intestinal epithelial cells, primary screen, cytotoxicity control for KLF5 inhibitor project, cell-based, luminescence; IEC-6 cytotoxicity, luminescence viability; inhibition, % at 5 µM; 0.78% of 290,000 active; in the data active = inhibition above about 22%;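 also: 0% = plate median of test compound wells and 100% = cytotoxic reference compound wells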
bCat nuc transl = modulators of beta-catenin nuclear translocation, primary screen, imaging, HeLa cells, immunofluorescence, high-content; 0.3% of 190,000 active; nuclear translocation activity, % at 5 µM;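 active = nuclear translocation activity above 50% at 5 µM, with a well cell count of 50 or more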;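 also: per-cell ratio of nuclear to cytoplasmic median beta-catenin stain intensity; plate controls were DMSO negative control for no effect and GSK-3 inhibitor IX positive control for full effect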
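System: HeLa cells, endogenous beta-catenin; compound dosing: 5 µM primary single dose, 0.1% DMSO, 0.02–20 µM confirmation series; incubation: 24 h compound exposure at 37°C, 5% CO2; signal: beta-catenin immunofluorescence imaging with DAPI; evaluation: % activation, nuclear-to-cytoplasmic median beta-catenin signal ratio per cell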
Ba/F3 V617F tox = reduced viability of JAK2V617F-dependent Ba/F3 cells, primary screen, JAK2V617F inhibitor project, cell-based, Ba/F3 EpoR-JAK2V617F, luminescence | ATP luminescence | inhibition, % at 5.6 µM | 1.1% of 220,000 active | AID 1446, 2008;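 active = inhibition above the campaign mean plus 3 SD over all tested compounds, cut at about 24% in these data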;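 also: cytokine-independent growth of Ba/F3 cells driven by EpoR plus mutant JAK2; 0% = DMSO-treated cells and 100% = JAK inhibitor I control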
Active calls of the source: *; x = no result given. This is a sample that favours compounds with a hit; in the whole collection about 2.2% have one here.

SMILES	BaF3 tox	MT stabilizer	APP transl inh	IEC-6 cytotox	bCat nuc transl	Ba/F3 V617F tox
Cc1ccc(NC(=O)C2=C(C(=O)O)CCCC2)cc1F	x	x	x	-1	x	x
CCc1nnc(NC(=O)c2ccc(Cl)nc2)s1	7	2	-51	-3	-2	3
CCN(CC)S(=O)(=O)c1ccc(N2CCOCC2)c(NC(=S)NC(=O)c2ccco2)c1	-1	x	x	1	0	-2
Cc1cccc(C)c1CC(=O)N1CCOCC1	x	x	x	5	x	x
COC(=O)c1ccc(OC(=O)CN2C(=O)c3ccccc3C2=O)cc1	x	x	x	4	x	x
O=C1N/C(=N\N=C\c2cccs2)SC1Cc1cccc(Cl)c1 (centres undefined)	3	22*	5	-2	25	-2
COc1ccc(C2CC(c3cccs3)=Nc3ccccc3S2)cc1 (centres undefined)	3	21*	-85	0	-1	1
CCCn1c2c(c(=N)c3c1CCC3)CCC2	54*	x	x	-1	0	46*
COc1ccc(CNC(=O)c2ccc(S(=O)(=O)N3CCCC3)cc2)cc1OC	5	2	52*	-8	x	0
CCOC(=O)C1=C(N)n2c(s/c(=C\c3ccco3)c2=O)=C(C(=O)OC(C)C)C1c1ccco1 (centres undefined)	7	5	-7	2	2	5
CC1(C)CC(=O)C=C(N2CCN(C3=CC(=O)CC(C)(C)C3)CC2)C1	x	x	x	x	-1	x
NS(=O)(=O)c1ccc(CCNC(=O)Cc2cccs2)cc1	x	x	x	-1	x	x
CCOC(=O)C1=C(N)n2c(s/c(=C\c3ccco3)c2=O)=C(C(=O)OCC)C1c1ccco1 (centres undefined)	1	47*	-11	-2	55*	-2
COc1ccc2nc(N/C(N)=N/C(=S)Nc3cccc(C)c3)nc(C)c2c1	24	1	x	-1	-2	8
O=C(NCCc1csc(-c2cccnc2)n1)c1ccco1	96*	2	3	4	-1	-4
FC(F)(F)c1cnc(COc2ccc(Cl)cc2Cl)c(Cl)c1	-1	x	x	-5	0	-4
CC/C(=N\NC(=O)C1CCCC1)c1ccc(Br)cc1	x	x	x	3	x	x
Cc1cc(Nc2cccc(Cl)n2)n(-c2ccccc2)n1	0	5	20	3	2	4
Fc1ccc(NC(=S)N2CCCN(c3ccc(C(F)(F)F)cn3)CC2)c(F)c1	33*	x	x	-6	0	35*
Cc1cccc(C(=O)N=c2sccn2C)c1[N+](=O)[O-]	x	x	x	6	x	x
N#CNc1nc(O)cc(=O)[nH]1	-1	x	x	0	-4	-2
Cc1cc(/C=N/n2c(COc3ccccc3C)nc3ccccc3c2=O)c(O)c([N+](=O)[O-])c1	9	8	45*	8	3	4
CCN1CCN(C(=O)CCc2ccc(S(=O)(=O)NCCc3ccccc3)cc2)CC1	0	3	56*	-1	-2	-2
O=c1[nH]c(=O)n(-c2ccccc2)c2c1C(C(F)(F)F)(C(F)(F)F)N=C(C1CCCCC1)N2	40*	3	3	4	-2	4
COc1cc(OC)nc(Oc2cc(/C=N/O)ccc2OC)n1	4	12	10	8	-2	6
SMILES	BaF3 tox	MT stabilizer	APP transl inh	IEC-6 cytotox	bCat nuc transl	Ba/F3 V617F tox
COc1ccc(N2CC(O)=C(c3nc4ccccc4s3)C2=N)cc1	4	3	-14	4	-1	3
COc1ccc(N(C(=O)c2snc(C(N)=O)c2N)C(C(=O)NC2CCCC2)c2cccs2)cc1OC (centres undefined)	x	x	x	3	x	x
CC[n+]1c(/C=C/C=C/N(C(C)=O)c2ccccc2)sc2cc(OC)ccc21	5	73*	34	-4	165*	0
COc1ccccc1N1CCN(C(=O)c2ccc3c(c2)CCN3S(=O)(=O)c2ccccc2)CC1	x	x	x	9	x	x
Cc1cc(C)c(CSc2ncnc3nc[nH]c23)c(C)c1	4	2	-3	0	56*	0
CC1(C)COC(/C=C/c2cccc([N+](=O)[O-])c2)=N1	-2	24*	8	7	8	5
CCc1ccc2nc(N=C(N)N)nc(C)c2c1	45*	4	-14	8	4	50*
COc1ccc(CCNC(=O)Cn2nnc(C(=O)Nc3cccc(C)c3C)c2N)cc1OC	x	x	x	0	x	x
CCc1cccc(CC)c1NC(=O)CO/N=C(\C)c1cccs1	16	5	-4	-2	-4	7
CCOC(=O)c1c(NC(=O)C[n+]2ccc(N(C)C)cc2)sc(C)c1C	35*	5	-15	8	0	29*
O=C(COc1ccc([N+](=O)[O-])cc1)Nc1ccc2c(c1)OCO2	10	12*	2	0	0	3
O=C(CNc1cccc2ccccc12)N/N=C/C(Br)=C/c1ccccc1	3	48*	7	0	0	-2
COc1ccccc1Nc1ncc(-c2cccs2)s1	-1	6	-9	6	107*	-3
NS(=O)(=O)c1ccc(CNC(=S)NCc2ccc(Cl)cc2)cc1	4	11*	-19	1	1	-1
O=C(Nc1nc2ccc(C(=O)N3CCCCC3)cc2s1)C1CCCCC1	8	16*	26	2	1	-1
COc1ccccc1N1CCN(CCCCOc2c(OC)cccc2OC)CC1	x	x	x	0	x	x
O=C(Nc1ccc2c(c1)OCO2)c1cc(-c2ccc(O)cc2)on1	x	x	x	6	x	x
Cc1cccc(CSC(Nc2ccc(F)cc2)=C(C#N)C#N)c1	7	3	48*	13	-4	0
N#CCC(=O)N/N=C\c1cccc(OC/C=C/c2ccccc2)c1	x	x	x	2	x	x
